Assay results taken from ChEMBL document CHEMBL3585337, “Selective inhibition of prolyl 4-hydroxylases by bipyridinedicarboxylates” (Bioorg Med Chem, 2015).
The source made the active and inactive calls. The calls are words filed in the database; no cut-off is given here.

Legend:
[1] = Binding affinity to Fe(2) assessed as half maximal concentration required for binding 20 uM Fe(2) in pH 7.0 sodium phosphate buffer
How it was run: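 Ligand at 3–500 µM in 10 mM sodium phosphate pH 7.0, started by adding freshly made FeSO4 (20 µM). Equilibrated 15 min, then absorbance read at complex λmax with the no-ligand blank subtracted. Absorbance plotted against log ligand, and Fe20-EC50 taken by sigmoidal non-linear regression. Triplicate; mean ± SE.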

[2] = molecular target: Egl nine homolog 1 (Homo sapiens) (UniProt Q9GZT9); test: Inhibition of N-terminal hexa-histidine tagged human PHD2 (181 to 426 amino acids) at 10 uM pre-incubated for 2 mins followed by alpha-ketoglutarate addition using HIF1alpha peptide (556 to 574 amino acids) and 50 uM FeSO4 by RP-HPLC method
How it was run: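 5 µM NHis6-PHD2(181–426) in Tris-HCl pH 7.8 with 50 µM HIF-1α(556–574) peptide, 1 mg/mL BSA, 0.3 mg/mL catalase, 2 mM ascorbate, 1 mM DTT. Started with 35 µM α-ketoglutarate, 10 min at 30 °C, quenched by 60 s boiling. Conversion by C18 HPLC at 218 nm, relative to no-inhibitor control; three independent experiments.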

[3] = Binding affinity to Fe(2) assessed as Fe(compound)2+/3 complex formation at 150 uM in Tris buffer at pH 7.8 at 30 degC
How it was run: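 Assay buffer: 50 mM Tris-HCl pH 7.8, 1% w/v BSA, 100 µg/mL catalase, 2 mM sodium ascorbate, 100 µM AKG, 100 µM DTT, 50 µM FeSO4. Incubated at 30 °C with or without ligand (150 µM). Fe(ligand)3 2+ complex detected by UV–Vis spectrophotometry.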

[4] = molecular target: T1, Prolyl 4-hydroxylase subunit alpha-1 (Homo sapiens, UniProt P13674); test: Inhibition of human recombinant CP4H1 expressed in Escherichia coli Origami B(DE3) at 10 uM pre-incubated for 2 mins followed by alpha-ketoglutarate addition using dansylGlyProProGlyOEt substrate in Tris-HCl buffer at pH 7.8 at 30 degC by HPLC method
[5] = molecular target: T1, Prolyl 4-hydroxylase subunit alpha-1; test: Inhibition of human recombinant CP4H1 expressed in Escherichia coli Origami B(DE3) pre-incubated for 2 mins followed by alpha-ketoglutarate addition using dansylGlyProProGlyOEt substrate in Tris-HCl buffer at pH 7.8 at 30 degC by HPLC method
[6] = molecular target: T1, Prolyl 4-hydroxylase subunit alpha-1; test: Inhibition of human recombinant CP4H1 expressed in Escherichia coli Origami B(DE3) pre-incubated for 2 mins followed by alpha-ketoglutarate addition using dansylGlyProProGlyOEt substrate in Tris-HCl buffer at pH 7.8 at 30 degC by HPLC based Cheng-Prussoff equation method
[7] = Inhibition of human collagen prolyl 4-hydroxylase

Chain of Egl nine homolog 1 (Homo sapiens) (Q9GZT9 2-426 limits assumed): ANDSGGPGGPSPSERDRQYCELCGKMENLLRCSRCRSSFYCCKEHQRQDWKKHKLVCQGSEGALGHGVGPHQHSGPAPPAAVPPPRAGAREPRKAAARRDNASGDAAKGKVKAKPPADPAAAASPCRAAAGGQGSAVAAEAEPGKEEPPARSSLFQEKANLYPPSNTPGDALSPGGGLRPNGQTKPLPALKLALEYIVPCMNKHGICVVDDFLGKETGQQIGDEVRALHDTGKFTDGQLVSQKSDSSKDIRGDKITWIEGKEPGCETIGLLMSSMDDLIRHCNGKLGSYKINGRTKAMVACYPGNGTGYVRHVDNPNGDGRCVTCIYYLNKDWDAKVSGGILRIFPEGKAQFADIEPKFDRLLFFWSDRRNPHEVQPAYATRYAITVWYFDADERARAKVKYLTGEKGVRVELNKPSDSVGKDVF
T1 sequence (P13674 whole entry): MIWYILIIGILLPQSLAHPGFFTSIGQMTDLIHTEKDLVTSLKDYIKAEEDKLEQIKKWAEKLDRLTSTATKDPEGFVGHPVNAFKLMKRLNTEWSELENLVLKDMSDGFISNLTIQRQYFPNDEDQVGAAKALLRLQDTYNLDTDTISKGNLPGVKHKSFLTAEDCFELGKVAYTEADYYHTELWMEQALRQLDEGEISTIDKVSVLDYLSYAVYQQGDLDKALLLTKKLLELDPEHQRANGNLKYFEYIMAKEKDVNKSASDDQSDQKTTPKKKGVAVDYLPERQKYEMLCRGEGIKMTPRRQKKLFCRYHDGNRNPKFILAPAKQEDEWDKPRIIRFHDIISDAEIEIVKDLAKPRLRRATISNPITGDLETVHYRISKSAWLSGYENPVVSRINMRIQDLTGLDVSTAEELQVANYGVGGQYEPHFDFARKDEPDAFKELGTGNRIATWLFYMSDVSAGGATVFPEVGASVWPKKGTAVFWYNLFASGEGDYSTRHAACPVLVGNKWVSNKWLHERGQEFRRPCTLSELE

Structure (SMILES)	EC50 ([1]; read-out: EC50) [µM]	inhibition [2]	Activity [3]	inhibition [4]	IC50 [5] [µM]	Ki [6] [µM]	Ki [7] [µM]	EC50 [1]
O=C(O)c1ccnc(-c2cccc(C(=O)O)n2)c1	26	inactive						
O=C(O)c1ccc(-c2cc(C(=O)O)ccn2)nc1	78	Active	Active	> 90%	1.2	0.2		
O=C(O)c1ccnc(-c2cc(C(=O)O)ccn2)c1	38	Active	Active	Active				
O=C(O)c1ccc(-c2ccc(C(=O)O)cn2)nc1	112	inactive	Active		0.84	0.14		
O=C(O)c1ccnc(C(=O)O)c1		Active						
c1ccc(-c2ccccn2)nc1	43		Active	inactive				
O=C(O)c1ccc(C(=O)O)nc1 [PYRIDINE-2,5-DICARBOXYLIC ACID]		inactive		Active	15	2.6	0.8	
O=C(O)CNC(=O)C(=O)O		Active						
O=C(O)c1cccc(-c2cccc(C(=O)O)n2)n1		inactive						Not Active
O=C(O)c1ccc(-c2cccc(C(=O)O)n2)nc1	27	inactive						
O=C(O)c1cccnc1-c1ncccc1C(=O)O								Not Active
